Test results reported in ChEMBL document CHEMBL5154772, “Biological Investigation of a Water-Soluble Isoginkgetin-Phosphate Analogue, Targeting the Spliceosome with In Vivo Antitumor Activity” (J Med Chem, 2022).

What was measured:
[1] = Metabolic stability in human liver microsomes assessed as parent compound remaining incubated for 45 mins in presence of NADPH by HPLC-MS/MS analysis; type: ADME, Microsome; conditions: read-out: Stability
How it was run: (§1)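 Incubation with mouse or human liver microsomes for 45 min, with or without NADPH. Remaining parent compound was quantified over time by HPLC-MS/MS and expressed as % remaining; intrinsic clearance is given in μL/min/mg protein.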

[2] = Toxicity in C57BL/6 mouse assessed as change in spleen weight at 250 mg/kg, ip administered as single dose and measured after 15 days (reference value: […]); type: organism-based; conditions: in vivo, 360 h, time 15 day
How it was run: (§2)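 Female C57BL/6 mice given one IP injection of 100 µL, at 50, 100, 250 or 500 mg/kg in sterile PBS, two mice per dose; PBS-injected controls. Behaviour checked right after and at 30 min. Body weight recorded every 2–3 days for 15 days, then liver, spleen and kidneys weighed.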

[3] = Metabolic stability in human liver microsomes assessed as parent compound remaining incubated for 45 mins in absence of NADPH by HPLC-MS/MS analysis; type: ADME, Microsome; conditions: read-out: Stability; how it was run: as §1
[4] = AUCextra in C57BL/6J mouse at 9.103 mg/kg, ip administered as single dose measured up to 24 hrs; type: ADME, organism-based; conditions: in vivo
How it was run: (§3)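 Single intraperitoneal dose in male C57BL/6J mice (12 per route). Tail-vein blood was collected under sodium heparin for plasma, with 3 mice sampled at each pair of times: 0.083/2, 0.25/4, 0.5/8 and 1/24 h. F denotes bioavailability.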

[5] = Toxicity in C57BL/6 mouse assessed as change in spleen weight at 50 mg/kg, ip administered as single dose and measured after 15 days (reference value: 0.1 to 0.2 g); type: organism-based; conditions: in vivo, 360 h, time 15 day; how it was run: as §2
[6] = Antitumour activity against mouse wild type MCA-205 cells implanted in C57BL/6 mouse assessed as tumor size by measuring cell killing pretreatment at 2.5 mg/kg, iv administered starting from day 7 post inoculation at five days interval upto 17 days relative to control; type: functional; conditions: time <= 17 day
How it was run: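 Female C57BL/6 mice (6 weeks old) given subcutaneous MCA205 WT fibrosarcoma in the right flank. 2.5 mg/kg given intravenously on days 7, 12 and 17 after inoculation; untreated controls. Tumour area recorded every 3–4 days until ethical endpoints, then tumour size at killing. Groups compared by one-way ANOVA.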

[7] = Toxicity in C57BL/6 mouse assessed as change in liver weight at 500 mg/kg, ip administered as single dose and measured after 15 days (reference value: 1.2 to 1.3 g); type: organism-based; conditions: in vivo, 360 h, time 15 day; how it was run: as §2
[8] = Cmax in C57BL/6J mouse at 0.711 mg/kg, iv administered as single dose measured up to 24 hrs; type: ADME, organism-based; set-up: time < 24 hrs, dose 0.711 mg/kg, route iv; conditions: in vivo
How it was run: (§4)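 Single intravenous dose. Mice were male C57BL/6J, 12 per route; tail-vein blood was collected under sodium heparin, with 3 mice sampled at each pair of times (0.083/2, 0.25/4, 0.5/8, 1/24 h). Dogs were male beagles (n=3); jugular blood was collected under K2 EDTA predose and at 0.083, 0.25, 0.5, 1, 2, 4, 6, 8 and 24 h. Plasma was prepared from the samples.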

[9] = Tmax in C57BL/6J mouse at 9.103 mg/kg, ip administered as single dose measured up to 24 hrs; type: ADME, organism-based; conditions: in vivo; how it was run: as §3
[10] = Toxicity in C57BL/6 mouse assessed as change in liver weight at 250 mg/kg, ip administered as single dose and measured after 15 days (reference value: 1.2 to 1.3 g); type: organism-based; conditions: in vivo, 360 h, time 15 day; how it was run: as §2
[11] = MRT(0 to t) in C57BL/6J mouse at 0.711 mg/kg, iv administered as single dose measured up to 24 hrs; type: ADME, organism-based; conditions: in vivo; how it was run: as §4
[12] = biological target: 3',5'-cyclic-AMP phosphodiesterase 4D (Homo sapiens) (UniProt Q08499); experiment: Inhibition of PDE4D2 (unknown origin) at 10 uM
Sequence of 3',5'-cyclic-AMP phosphodiesterase 4D (Homo sapiens) (Q08499 whole entry): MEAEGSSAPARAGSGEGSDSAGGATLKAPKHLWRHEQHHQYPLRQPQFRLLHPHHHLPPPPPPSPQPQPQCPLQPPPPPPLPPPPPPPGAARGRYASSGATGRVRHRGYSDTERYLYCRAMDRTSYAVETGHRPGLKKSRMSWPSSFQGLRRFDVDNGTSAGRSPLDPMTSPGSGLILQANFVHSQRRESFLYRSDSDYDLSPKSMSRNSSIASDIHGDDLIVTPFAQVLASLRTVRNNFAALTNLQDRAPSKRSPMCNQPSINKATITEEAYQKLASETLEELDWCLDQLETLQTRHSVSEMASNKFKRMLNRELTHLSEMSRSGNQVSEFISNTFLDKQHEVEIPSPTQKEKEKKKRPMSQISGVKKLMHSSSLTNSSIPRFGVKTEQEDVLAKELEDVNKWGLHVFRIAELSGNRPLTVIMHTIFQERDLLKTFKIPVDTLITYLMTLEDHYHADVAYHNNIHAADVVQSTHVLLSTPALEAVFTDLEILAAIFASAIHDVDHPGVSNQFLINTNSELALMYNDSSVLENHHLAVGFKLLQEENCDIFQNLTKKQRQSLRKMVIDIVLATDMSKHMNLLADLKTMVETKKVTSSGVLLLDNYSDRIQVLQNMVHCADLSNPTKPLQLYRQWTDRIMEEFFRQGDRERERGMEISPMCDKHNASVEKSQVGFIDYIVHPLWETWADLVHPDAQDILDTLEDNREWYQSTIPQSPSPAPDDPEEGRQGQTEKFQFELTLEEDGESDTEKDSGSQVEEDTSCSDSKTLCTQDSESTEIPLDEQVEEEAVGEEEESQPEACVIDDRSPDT
How it was run: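 Single-concentration safety screen at 10 μM across a 47-target panel. GPCRs were run in antagonist mode and enzymes in inhibitor mode.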

[13] = Toxicity in C57BL/6 mouse assessed as change in body weight at 50 mg/kg, ip administered as single dose and measured after 15 days (reference value: 23.5 to 24.2 g); type: organism-based; conditions: in vivo, 360 h, time 15 day; how it was run: as §2
[14] = Toxicity in C57BL/6 mouse assessed as change in body weight at 500 mg/kg, ip administered as single dose and measured after 15 days (reference value: 23.5 to 24.2 g); type: organism-based; conditions: in vivo, 360 h, time 15 day; how it was run: as §2
[15] = Toxicity in C57BL/6 mouse assessed as change in kidney weight at 500 mg/kg, ip administered as single dose and measured after 15 days (reference value: 0.3 g); type: organism-based; conditions: in vivo, 360 h, time 15 day; how it was run: as §2
[16] = Acute toxicity in C57BL/6 mouse assessed as mortality at 500 mg/kg, ip administered as single dose and measured after 15 days; type: organism-based; conditions: in vivo, 360 h, time 15 day
How it was run: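 Single intraperitoneal injection (100 µL) into female C57BL/6 mice, with IP2 diluted in sterile PBS at 50, 100, 250 or 500 mg/kg; PBS-treated controls. Behaviour watched right after and at 30 min. Body weight followed every 2–3 days for 15 days. Euthanasia criterion was weight loss ≥20%. Liver, spleen and kidney weights taken at day 15.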

[17] = Half life in Beagle dog at 26.76 mg/kg, iv administered as single dose measured up to 24 hrs; type: ADME, organism-based, Canis lupus familiaris; conditions: in vivo; how it was run: as §4
[18] = Toxicity in C57BL/6 mouse assessed as change in body weight at 100 mg/kg, ip administered as single dose and measured after 15 days (reference value: 23.5 to 24.2 g); type: organism-based; conditions: in vivo, 360 h, time 15 day; how it was run: as §2
[19] = Toxicity in C57BL/6 mouse assessed as change in spleen weight at 100 mg/kg, ip administered as single dose and measured after 15 days (reference value: 0.1 to 0.2 g); type: organism-based; conditions: in vivo, 360 h, time 15 day; how it was run: as §2
[20] = Metabolic stability in mouse liver microsomes assessed as intrinsic clearance incubated for 45 mins by HPLC-MS/MS analysis; type: ADME, Microsome; conditions: read-out: CLH; how it was run: as §1
[21] = MRT(0 to t) in C57BL/6J mouse at 9.103 mg/kg, ip administered as single dose measured up to 24 hrs; type: ADME, organism-based; conditions: in vivo; how it was run: as §3
[22] = Toxicity in C57BL/6 mouse assessed as change in spleen weight at 500 mg/kg, ip administered as single dose and measured after 15 days (reference value: 0.1 to 0.2 g); type: organism-based; conditions: in vivo, 360 h, time 15 day; how it was run: as §2
[23] = Total clearance in C57BL/6J mouse at 9.103 mg/kg, ip administered as single dose measured up to 24 hrs; type: ADME, organism-based; conditions: in vivo
How it was run: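 Male C57BL/6J mice, single IP dose. Tail-vein blood into sodium heparin for plasma. Twelve mice per route, three per pair of time points: 0.083 and 2 h, 0.25 and 4 h, 0.5 and 8 h, 1 and 24 h. Parameters derived from plasma concentration–time data.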

[24] = Total clearance in C57BL/6J mouse at 0.711 mg/kg, iv administered as single dose measured up to 24 hrs; type: ADME, organism-based; conditions: in vivo; how it was run: as §4
[25] = Toxicity in C57BL/6 mouse assessed as change in liver weight at 100 mg/kg, ip administered as single dose and measured after 15 days (reference value: 1.2 to 1.3 g); type: organism-based; conditions: in vivo, 360 h, time 15 day; how it was run: as §2
[26] = Half life in C57BL/6J mouse at 0.711 mg/kg, iv administered as single dose measured up to 24 hrs; type: ADME, organism-based; conditions: in vivo; how it was run: as §4

COc1ccc(-c2cc(=O)c3c(O)cc(OP(=O)([O-])[O-])c(-c4cc(-c5cc(=O)c6c(O)cc(OP(=O)([O-])[O-])cc6o5)ccc4OC)c3o2)cc1.[Na+].[Na+].[Na+].[Na+]
remaining at 0.75 h [1]: 60.8%
Activity [2]: 0.1 g
remaining at 0.75 h [3]: 64.7%
%AUCextra [4]: 1.3%
Activity [5]: 0.1 g
Activity [6]: 40%
Activity [7]: 1 g
Cmax [8]: 323 ng/mL
Tmax [9]: 5 min
Activity [10]: 0.9 g
MRT last at 24 h [11]: 54 min
inhibition [12]: 87.2%
Activity [13]: 19.5 g
Activity [14]: 20.4 g
Activity [15]: 0.2 g
Activity [16]: Non-Toxic
half-life [17]: 228 min
Activity [18]: 19.5 g
Activity [19]: 0.1 g
microsomal CLint [20]: 8 µL/min/mg
MRT last at 24 h [21]: 42 min
Activity [22]: 0.1 g
CL/F [23]: 154 mL/min/kg
clearance [24]: 133 mL/min/kg
Activity [25]: 1 g
half-life [26]: 66 min
